Measurements published in PubChem BioAssay.
Calls of active or inactive are those of the source.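 The calls were made as follows: active = current rise at least 3 SD above the untreated control mean in each of two repeat wells; inactive = the rest.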

The compounds below were run against Potassium voltage-gated channel subfamily KQT member 1 (Homo sapiens) (UniProt P51787) (assay: KCNQ1 activators by electrophysiology – IonWorks patch clamp, KCNQ1-CHO cells, orthogonal assay for KCNQ1 potentiator project, confirmation (AID 493184)). Conditions: automated patch clamp current, at 10 µM.
Sequence of Potassium voltage-gated channel subfamily KQT member 1 (Homo sapiens) (P51787 whole entry, looked up): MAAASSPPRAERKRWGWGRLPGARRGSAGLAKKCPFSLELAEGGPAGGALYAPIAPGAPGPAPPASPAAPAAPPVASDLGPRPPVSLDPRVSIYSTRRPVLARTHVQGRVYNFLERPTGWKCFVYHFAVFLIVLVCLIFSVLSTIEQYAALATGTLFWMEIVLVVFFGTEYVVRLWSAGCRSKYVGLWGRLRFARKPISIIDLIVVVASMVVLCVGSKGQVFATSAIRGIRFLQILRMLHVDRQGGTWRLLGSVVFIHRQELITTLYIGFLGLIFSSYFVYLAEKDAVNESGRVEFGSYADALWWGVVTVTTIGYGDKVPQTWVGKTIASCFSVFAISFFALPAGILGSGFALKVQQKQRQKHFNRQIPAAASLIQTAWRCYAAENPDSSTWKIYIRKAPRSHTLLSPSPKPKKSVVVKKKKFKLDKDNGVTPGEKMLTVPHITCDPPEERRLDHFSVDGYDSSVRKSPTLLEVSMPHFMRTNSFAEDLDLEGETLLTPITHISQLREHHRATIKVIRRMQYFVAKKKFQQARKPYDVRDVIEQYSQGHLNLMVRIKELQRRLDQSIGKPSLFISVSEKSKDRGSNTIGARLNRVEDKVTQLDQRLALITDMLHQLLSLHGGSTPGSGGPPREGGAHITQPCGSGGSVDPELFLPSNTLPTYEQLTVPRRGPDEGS
Procedure, shortened: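 Material: KCNQ1-expressing CHO cells; doses: 10 µM final, single point; probe or stimulus: voltage step from -90 mV holding to +40 mV, 2,000 ms; signal: automated voltage clamp, amphotericin B perforated patch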

outcome, inactive:
CCOC(=O)c1sc(NC(=S)NC(=O)c2ccc(OC)cc2)nc1C
S=c1nc(Cc2ccc(Cl)cc2)[nH]c2ccccc12
Cc1ccc(C(=O)Nc2nnn(C)n2)cc1
O=C(COc1ccccc1)NC(=S)N1CCc2ccccc21
Cc1ccc(-c2c(C(=O)O)c3ccccc3[nH]c2=O)cc1
CCOC(=O)/C(C)=N/NC(=O)c1cccc([N+](=O)[O-])c1
CCOC(=O)NC(=S)Nc1ccc(C(C)(C)C)cc1Br
COc1ccccc1CNC(=O)COC(=O)c1nccnc1N
COc1ccc(C)cc1-n1c(SCC(=O)Nc2cc(C)on2)nc2ccccc2c1=O
Cc1c(Cl)cccc1NC(=O)Cn1c(CCC(=O)O)ccc1-c1ccccc1
N=c1ccn(CC(=O)c2ccc(-c3ccccc3)cc2)cc1
CC(C)Cc1c2c([nH]c(=S)c1C#N)CCCC2
Cc1[nH]n2c(=O)cc(C(C)(C)C)nc2c1-c1ccccc1
S=c1nc(COc2ccccc2)[nH]c2ccccc12
COC(=O)c1c(NC(=S)Nc2ccc(F)cc2[N+](=O)[O-])sc2c1CCCCC2
COc1ccc(NC(=O)C(=O)NNC(=O)c2cccs2)c(OC)c1
O=C1NC(=S)S/C1=C\c1ccc2ccccc2c1
Cc1ccc(S(=O)(=O)N2CCN(C(=O)CCC(=O)OCC(=O)Nc3cccc(C#N)c3)CC2)cc1
CCNC(=S)Nc1scc(-c2ccccc2)c1C(=O)OCC
CC1(C)CC(N2CCOCC2)=CC(=[N+]2CCOCC2)C1
C=CCn1c(SCC(N)=O)nc2scc(-c3ccc(C)o3)c2c1=O
CCCCn1c(-c2csc3c2CCC(C)C3)n[nH]c1=S (stereo not drawn)
Cc1ccc(N(C(=O)c2ccco2)C(C(=O)NC2CCCC2)c2cccnc2)cc1C (stereo not drawn)
